Columns and labels:
Histone deacetylase 8 = biological target: T1, Histone deacetylase 8 (Homo sapiens, UniProt Q9BY41); test: Inhibition of human HDAC8 using Z-L-Lys([…]-trifluoroacetyl)-AMC as substrate after 90 mins by fluorescence analysis
T1 sequence (Q9BY41 whole entry): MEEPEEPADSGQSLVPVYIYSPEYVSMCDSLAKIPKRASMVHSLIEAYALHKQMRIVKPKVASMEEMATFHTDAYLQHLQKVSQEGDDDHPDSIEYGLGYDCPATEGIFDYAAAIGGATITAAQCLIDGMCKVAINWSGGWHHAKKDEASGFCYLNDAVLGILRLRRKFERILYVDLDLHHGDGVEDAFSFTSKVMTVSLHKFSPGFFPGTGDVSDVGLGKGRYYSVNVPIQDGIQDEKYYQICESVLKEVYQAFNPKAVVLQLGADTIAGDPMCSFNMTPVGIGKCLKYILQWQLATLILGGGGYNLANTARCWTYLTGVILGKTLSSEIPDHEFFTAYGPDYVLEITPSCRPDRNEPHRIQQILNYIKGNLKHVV

[1] = biological target: T2, Protein deacetylase HDAC6 (Homo sapiens, UniProt Q9UBN7); test: Inhibition of human HDAC6 using (Z-(Ac)Lys-AMC) as substrate after 90 mins by fluorescence analysis
T2 sequence (Q9UBN7 whole entry): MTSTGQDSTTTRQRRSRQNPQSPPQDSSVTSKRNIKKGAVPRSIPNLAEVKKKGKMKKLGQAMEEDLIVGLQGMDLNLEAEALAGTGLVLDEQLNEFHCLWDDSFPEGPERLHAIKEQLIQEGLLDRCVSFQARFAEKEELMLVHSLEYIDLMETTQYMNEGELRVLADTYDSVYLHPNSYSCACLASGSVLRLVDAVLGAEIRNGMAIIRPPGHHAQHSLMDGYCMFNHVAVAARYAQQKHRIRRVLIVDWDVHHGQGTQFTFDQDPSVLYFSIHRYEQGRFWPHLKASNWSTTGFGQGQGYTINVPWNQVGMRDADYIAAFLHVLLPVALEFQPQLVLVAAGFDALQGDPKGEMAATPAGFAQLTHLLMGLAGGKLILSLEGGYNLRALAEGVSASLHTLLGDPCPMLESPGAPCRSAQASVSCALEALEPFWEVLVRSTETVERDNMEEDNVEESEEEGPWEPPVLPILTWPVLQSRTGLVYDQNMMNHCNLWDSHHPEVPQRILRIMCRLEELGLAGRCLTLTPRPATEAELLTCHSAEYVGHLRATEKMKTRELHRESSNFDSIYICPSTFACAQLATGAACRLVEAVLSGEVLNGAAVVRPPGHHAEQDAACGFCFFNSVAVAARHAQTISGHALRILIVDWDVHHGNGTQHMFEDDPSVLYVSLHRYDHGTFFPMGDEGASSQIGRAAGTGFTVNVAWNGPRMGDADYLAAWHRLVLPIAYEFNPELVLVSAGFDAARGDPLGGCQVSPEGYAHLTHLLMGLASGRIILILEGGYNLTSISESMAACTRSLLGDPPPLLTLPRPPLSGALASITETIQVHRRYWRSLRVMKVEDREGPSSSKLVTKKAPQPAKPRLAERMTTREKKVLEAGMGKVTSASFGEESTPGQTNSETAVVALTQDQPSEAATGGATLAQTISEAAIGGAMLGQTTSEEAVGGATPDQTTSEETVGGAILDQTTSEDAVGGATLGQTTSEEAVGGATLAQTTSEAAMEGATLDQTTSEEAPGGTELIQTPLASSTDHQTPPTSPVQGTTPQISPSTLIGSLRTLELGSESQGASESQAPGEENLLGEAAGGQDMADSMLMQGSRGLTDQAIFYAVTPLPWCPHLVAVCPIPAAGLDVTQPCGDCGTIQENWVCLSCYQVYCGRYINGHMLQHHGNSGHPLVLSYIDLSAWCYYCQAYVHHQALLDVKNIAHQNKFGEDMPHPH

Histone deacetylase 1 [2] = biological target: T3, Histone deacetylase 1 (Homo sapiens, UniProt Q13547); test: Inhibition of human HDAC1 using (Z-(Ac)Lys-AMC) as substrate after 90 mins by fluorescence analysis
[3] = Cytotoxicity against human HL60 cells after 72 hrs by cell titre 96 aqueous cell proliferation assay; assay type: functional, HL-60
How it was run: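 HL60 cells, 5000/well in RPMI with 10% FBS, 2 mM L-glutamine and penicillin/streptomycin, treated with a range of concentrations (0.05% DMSO control) for 72 h. MTS/PMS (20:1) was then added and A490 read after 2-4 h, with the cell-free background subtracted. GI50 is the concentration giving 50% viable cells; triplicates, mean of at least two experiments.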

Histone deacetylase 1 [4] = biological target: T3, Histone deacetylase 1; test: Inhibition of human HDAC1 at 10 uM using (Z-(Ac)Lys-AMC) as substrate after 90 mins by fluorescence analysis
[5] = biological target: T4, Histone deacetylase 8 (Homo sapiens) (UniProt Q9BY41); test: Inhibition of human HDAC8 at 100 uM using Z-L-Lys([…]-trifluoroacetyl)-AMC as substrate after 90 mins by fluorescence analysis
T4 sequence (whole entry): T1 sequence (Q9BY41 whole entry)

Homo sapiens = species on record: Homo sapiens; test: Selectivity ratio of IC50 for class1 HDAC (unknown origin) to IC50 for HDAC6 (unknown origin)
How it was run: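 Ratio of IC50 HDAC1 (or HDAC8) to IC50 HDAC6. Human recombinant HDAC1/6 were run in Tris-HCl pH 8.0 with NaCl, KCl, MgCl2 and BSA, using ZMAL substrate. HDAC8 was run in KH2PO4/Tris pH 7.5 with Z-L-Lys(ε-trifluoroacetyl)-AMC. All: 90 min at 37 °C, then TSA/trypsin stop for 30 min, fluorescence ex 390/em 460 nm. IC50 is the mean of at least two experiments.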

T3 sequence (Q13547 whole entry): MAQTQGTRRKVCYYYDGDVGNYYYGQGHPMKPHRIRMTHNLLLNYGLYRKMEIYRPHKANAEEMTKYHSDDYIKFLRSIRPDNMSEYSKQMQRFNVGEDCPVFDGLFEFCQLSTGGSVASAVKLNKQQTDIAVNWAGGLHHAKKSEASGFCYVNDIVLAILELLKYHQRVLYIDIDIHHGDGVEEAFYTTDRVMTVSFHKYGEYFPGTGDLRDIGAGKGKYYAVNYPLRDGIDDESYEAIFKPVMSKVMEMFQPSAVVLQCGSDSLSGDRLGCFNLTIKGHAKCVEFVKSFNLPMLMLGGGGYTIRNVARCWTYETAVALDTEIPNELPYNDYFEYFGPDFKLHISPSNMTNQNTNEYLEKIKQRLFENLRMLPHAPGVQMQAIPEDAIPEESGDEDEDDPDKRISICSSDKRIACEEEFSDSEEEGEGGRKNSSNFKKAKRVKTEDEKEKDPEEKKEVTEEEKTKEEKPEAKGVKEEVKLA

IC50 (Histone deacetylase 8) [µM] | IC50 [1] [µM] | IC50 (Histone deacetylase 1 [2]) [µM] | inhibition (Histone deacetylase 1 [4]) [%] | inhibition [5] [%] | Ratio IC50 (Homo sapiens) | SMILES | GI50 ([3]; Homo sapiens, HL-60, 72 h) [µM] | GI50 [3] [µM]
27.3 | 0.089 | 29.5 | – | – | – | O=C(NO)c1coc(-c2ccc(-c3ccccc3)cc2)n1 | 5.6 | –
– | 0.3 | – | 36 | – | – | O=C(NO)c1csc(-c2cccnc2)n1 | – | –
20 | 2.77 | 33.5 | – | – | – | O=C(NO)c1noc(-c2ccc(Br)cc2)n1 | – | –
30.8 | 0.081 | 19.6 | – | – | – | O=C(NO)c1coc(-c2ccc(Cl)cc2)n1 | – | –
10.1 | 0.5 | 19.1 | – | – | – | O=C(NO)c1coc(-c2cccc(-c3ccccc3)c2)n1 | – | –
– | – | – | – | – | – | O=C(NO)c1coc(-c2ccc(Br)cc2)n1 | 10.2 | –
33.9 | 0.313 | 40.1 | – | – | – | Cc1ccc(-c2nc(C(=O)NO)co2)cc1 | – | –
61.4 | 8.85 | 82.2 | – | – | – | O=C(NO)c1csc(-c2cnccn2)n1 | – | –
50.9 | 0.195 | 32.9 | – | – | – | COc1ccc(-c2nc(C(=O)NO)co2)cc1 | 29.2 | –
26.2 | 0.089 | 12.2 | – | – | – | O=C(NO)c1coc(-c2ccc3ccccc3c2)n1 | 6.3 | –
36.4 | 1.06 | 17.5 | – | – | – | O=C(NO)c1csc(-c2ccc(Br)cc2)n1 | 11.1 | –
8.13 | 0.311 | 36.5 | – | – | – | O=C(NO)c1coc(-c2cccs2)n1 | – | –
35 | 2.54 | 83.6 | – | – | – | O=C(NO)c1csc(Cc2ccccc2)n1 | – | –
29.1 | 0.182 | 22.5 | – | – | – | COc1ccc2cc(-c3nc(C(=O)NO)co3)ccc2c1 | – | –
20.2 | 2.18 | 22.6 | – | – | – | O=C(NO)c1coc(-c2ccccc2Br)n1 | – | –
38.5 | 0.112 | 25 | – | – | – | O=C(NO)c1noc(-c2ccccc2)n1 | – | –
– | 1.31 | 14.9 | – | 62 | – | O=C(NO)c1noc(-c2ccc(-c3ccccc3)cc2)n1 | – | –
43.3 | 0.11 | 23.7 | – | – | – | O=C(NO)c1coc(-c2ccc(F)cc2)n1 | 30.1 | –
– | – | – | – | – | – | O=C(CCCCCCC(=O)Nc1ccccc1)NO [VORINOSTAT] | – | 0.08
41.9 | 0.27 | 29.9 | – | – | – | O=C(NO)c1coc(-c2ccccc2)n1 | 44.1 | –
2.7 | 9.37 | 93.9 | – | – | – | O=C(NO)c1coc(C(c2ccccc2)c2ccccc2)n1 | – | –
12.9 | 3.69 | 47.7 | – | – | – | O=C(NO)c1csc(C(c2ccccc2)c2ccccc2)n1 | – | –
12.1 | 1.91 | 10.3 | – | – | – | O=C(NO)c1csc(-c2ccccc2)n1 | – | –
– | – | – | – | – | 10 | O=C(CCCCCCNC(=O)c1cnc(N(c2ccccc2)c2ccccc2)nc1)NO | – | –
